Screening results (PubChem BioAssay)
Only some compounds are listed: those with a hit (about 3.7% of all), similar ones and a draw of the others.
DENV2 CPE rescue – protects cells from dengue virus 2 cytopathic effect; actives 1.7% (n = 350,000); CPE inhibition, % at 9.99 µM; AID 651640; DENV2-infected cells, cytopathic effect rescue, plate reader; in the data active = CPE inhibition above about 20%, passing the limit was not always enough; tested in BHK-21 cells;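 also: 0% = median of neutral control wells and 100% = median of positive control wells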
CFTR F508del cor – CFTR F508del correction in bronchial cells; CFBE cells, YFP halide quenching; stimulated with forskolin plus potentiator P3; % fluorescence drop versus neutral controls; activity (quench increase), % at 7.58 µM; actives 0.36% (n = 350,000); AID 720511;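 active = mean added fluorescence quench of at least 8% versus neutral control, with both replicates also reaching 8%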;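 also: cells transiently co-express mutant CFTR-F508del with the halide-sensitive YFP; corrector assay measuring rescue of mutant channel to the surface after 24 h compound exposure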
ERAP1 HTS inh – blocks human ERAP1 aminopeptidase activity | actives 0.15% (n = 340,000) | AID 652197 | Q9NZ08 | inhibition, % at 10.7 µM | recombinant ERAP1, Leu-AMC fluorescence, 60 min;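 active = mean replicate inhibition of at least 30%, or all replicates individually reaching that 30% level; inactive = mean below 30% and not every replicate reaching it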;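 also: 0% = neutral control wells and 100% = L-leucinethiol positive control wells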
E-sel inducer – induces E-selectin expression in human endothelial cells. actives 0.37% (n = 260,000). activation, % at 7.58 µM. HUVEC E-selectin immunofluorescence imaging; normalized: neutral wells 0, TNF-alpha wells 100;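 active = mean E-selectin-positive cell signal at least 10% of the positive control, reached in at least 60% of replicates, without over 20% cell loss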
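Test system: HUVEC; input: 3,000 HUVEC/well; measured by: immunofluorescence imaging; read-out: % PE-positive cells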
FGF22 binding – binders of recombinant human FGF22 by thermal shift; SYPRO orange fluorescence; percent of sucrose octasulfate shift, DMSO zero; activity (Tm shift, normalised), % at 9.99 µM; actives 1.5% (n = 340,000);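 active = mean Tm shift, scaled 0 neutral to 100 positive control, at about 1.3% or above, every replicate too, limit read from the data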
Target sequence (Q9HCT0 whole entry, looked up): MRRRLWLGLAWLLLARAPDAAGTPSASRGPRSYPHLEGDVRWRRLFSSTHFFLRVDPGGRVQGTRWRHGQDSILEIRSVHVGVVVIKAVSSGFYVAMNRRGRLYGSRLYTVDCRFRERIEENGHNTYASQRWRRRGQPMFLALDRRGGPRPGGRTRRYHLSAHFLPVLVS
Active calls of the source: *.

How did C=CCNCCOCCOc1ccc(C)cc1Br do in these assays?
E-sel inducer: 0

What do the screens show for `N#CCC(=O)Nc1cc(C(F)(F)F)ccc1N1CCOCC1`?
DENV2 CPE rescue: -8; CFTR F508del cor: -2; ERAP1 HTS inh: 3; E-sel inducer: 0; FGF22 binding: 0

What do the screens show for `Cc1cc2cc(CNC(=O)Cc3ccc([N+](=O)[O-])cc3)ccc2n1C`?
DENV2 CPE rescue: 3; CFTR F508del cor: -2; ERAP1 HTS inh: -2; FGF22 binding: 44*

How did CC(C)(CO)NCC(O)Cn1cc(C=O)c2ccccc21 (configuration not stated) do in these assays?
DENV2 CPE rescue: -1; CFTR F508del cor: -4; ERAP1 HTS inh: 0; E-sel inducer: 1; FGF22 binding: 43*

Results for O=C(NCCNC(=O)c1cc(F)cc(F)c1)c1cc(F)cc(F)c1 ?
DENV2 CPE rescue: 30*; CFTR F508del cor: 3; ERAP1 HTS inh: 3; E-sel inducer: 1; FGF22 binding: 0

What do the screens show for `COc1cccc(-c2ccc([C@H]3[C@@H](CO)N4CCCCN(Cc5cncnc5)C[C@@H]34)cc2)c1`?
CFTR F508del cor: 3; E-sel inducer: 0

Results for CO[C@H]1CN(C)C(=O)c2cc(NS(=O)(=O)c3cccc(F)c3)ccc2OC[C@@H](C)NC[C@H]1C ?
CFTR F508del cor: -1; E-sel inducer: 0

How did O=C1c2ccccc2C(=O)N1CC(=O)N1c2ccccc2Sc2ccc(C(F)(F)F)cc21 do in these assays?
DENV2 CPE rescue: 35*; CFTR F508del cor: 1; ERAP1 HTS inh: 1; FGF22 binding: 0

What do the screens show for `Cc1cc(C)n2c(Nc3ccc4c(c3)OCCO4)c(-c3ccccn3)nc2n1`?
DENV2 CPE rescue: 3; CFTR F508del cor: 3; ERAP1 HTS inh: 54*; E-sel inducer: 0; FGF22 binding: 0

How did C[C@@H]1CN([C@@H](C)CO)C(=O)c2cc(C3=CCCCC3)cnc2O[C@@H]1CN(C)Cc1cccnc1 do in these assays?
DENV2 CPE rescue: 20*; CFTR F508del cor: 0; ERAP1 HTS inh: -1; E-sel inducer: 0; FGF22 binding: 0

Results for C#CCNC(=O)C1=C[C@H](c2ccc3c(c2)OCO3)C[C@H](OCCCCO)O1 ?
DENV2 CPE rescue: 26*; CFTR F508del cor: -1; E-sel inducer: 0; FGF22 binding: 0

Results for COc1ccc(N=Cc2c(C)[nH][nH]c2=O)cc1 ?
DENV2 CPE rescue: 6; CFTR F508del cor: 0; ERAP1 HTS inh: 4; FGF22 binding: 43*

What do the screens show for `CCOc1ccc2[nH]c3c(NCCN(CC)CC)ncnc3c2c1`?
DENV2 CPE rescue: -1; CFTR F508del cor: 1; ERAP1 HTS inh: 6; E-sel inducer: 1; FGF22 binding: 0

How did CCCC(=O)Nc1ccc2c(c1)C(=O)N(C)[C@@H]1CC[C@H](CC(=O)NCCCN(C)C)O[C@H]1CO2 do in these assays?
DENV2 CPE rescue: 5; CFTR F508del cor: 0; ERAP1 HTS inh: -2; E-sel inducer: 0; FGF22 binding: 0

How did COc1ccc(-c2csc(C(O)c3cccc(OC)c3)n2)cc1 (configuration not stated) do in these assays?
DENV2 CPE rescue: 52*; CFTR F508del cor: -1; ERAP1 HTS inh: 7; E-sel inducer: 0; FGF22 binding: 0

What do the screens show for `C[C@H]1CN([C@@H](C)CO)C(=O)c2cc(C#CC3CCCCC3)cnc2O[C@@H]1CN(C)S(C)(=O)=O`?
DENV2 CPE rescue: 1; CFTR F508del cor: 2; ERAP1 HTS inh: -2; E-sel inducer: 0; FGF22 binding: 0

What do the screens show for `C[C@H](CO)N1C[C@H](C)[C@@H](CN(C)Cc2ccncc2)Oc2ccc(NS(C)(=O)=O)cc2CC1=O`?
CFTR F508del cor: 1; ERAP1 HTS inh: 7; E-sel inducer: -4; FGF22 binding: 0
